Our source for the folding enthalpy and Tm values is the array DNA melting data of Ke et al. (doi:10.1101/2024.01.08.574731).

A short description of data set [1]: folding enthalpy; higher = less favourable; fluorescence melt of hairpins on a sequencing array, two-state fit. Particulars: sodium 0.088 M. Put shortly:
(§1)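 Two-state fits, bootstrapped, provided melting temperature and folding enthalpy from Cy3 fluorescence normalised to pre-quench Cy3 and to control constructs. Library hairpins with annealed Cy3 and quencher oligos were imaged on a sequenced MiSeq flow cell in 50 mM Na-HEPES pH 8.0, 25 mM NaCl, at 2.5 °C intervals up to 60 °C. Four replicates were combined with inverse-variance weighting. A 9.35 °C upward shift was applied to fitted temperatures to match UV melts.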

Data set [2] can be described thus: melting temperature; fluorescence melt of hairpins on a sequencing array, two-state fit, raised by 9.35 °C to match UV melts. Particulars: sodium 0.088 M. In short, it runs like this: as §1

For the sequence GCTTACGAAAGTACTAGC ((((((....)))..))), the folding enthalpy in data set [1] is -13.6 kcal/mol. In addition, the Tm in data set [2] turned out to be 31.8 °C.

GCTCGGCGAAAGCCCTGC ((..(((....)))..)): in data set [1], the folding enthalpy is -7.65 kcal/mol. Besides, the Tm in data set [2] worked out at 53.4 °C.

Consider GCGAGCGAAAGCTGTCGC ((((((....)))..))), for which the folding enthalpy in data set [1] was -23.8 kcal/mol. For the same sequence, the Tm in data set [2] amounted to 52.9 °C.

With GATCAACGTTTTGATC ((((((....)))))), the folding enthalpy in data set [1] was -30.4 kcal/mol. For the same sequence, in data set [2], the Tm was determined as 42.8 °C.

Regarding GTCGGCGAAAGCCCCGAC ((((((....)))..))), the folding enthalpy in data set [1] was -15.6 kcal/mol. The Tm in data set [2] is 41.8 °C.

GGAATCCGAAAGGATCC (((.(((....)))))): the folding enthalpy in data set [1] was -19.6 kcal/mol. In addition, in data set [2], the Tm came out at 50 °C.

GTCAGCGCGAAAGCGGAC (((..(((....)))))): in data set [1], the folding enthalpy was -15.6 kcal/mol. Also, in data set [2], the Tm came to 46.6 °C.

GGAGGGCCGAAAGGCTCC (((..(((....)))))): the folding enthalpy in data set [1] is -9.45 kcal/mol. For the same sequence, in data set [2], the Tm worked out at 39.4 °C.

As to GCATGAGGAAACTCATAC (.(((((....))))).), the folding enthalpy in data set [1] is -17.2 kcal/mol. The Tm in data set [2] came to 32.6 °C.

Consider GATCTATTGTTAGATC ((((((....)))))), for which the folding enthalpy in data set [1] is -35.9 kcal/mol. The Tm in data set [2] amounted to 42.5 °C.

GTCGAGACGAAAGTCGAC (((..(((....)))))): in data set [1], the folding enthalpy was -20.9 kcal/mol. Further, the Tm in data set [2] was 51.4 °C.

On to GATCATCATGATGATC ((((((....)))))), for which the folding enthalpy in data set [1] is -38 kcal/mol. In data set [2], the Tm stood at 53.8 °C.

For the sequence GTAAGCCGAAAGGCATAC (((.(((....))).))), the folding enthalpy in data set [1] is -18.4 kcal/mol. In data set [2], the Tm was 46.6 °C.

Take GGGAGACGAAAGTCCCCC (((.(((....))).))): the folding enthalpy in data set [1] is -28.8 kcal/mol. In addition, the Tm in data set [2] worked out at 58.8 °C.

Consider GATCGACTGCTCGATC ((((((....)))))), for which the folding enthalpy in data set [1] is -43.4 kcal/mol. Also, the Tm in data set [2] worked out at 50.9 °C.

Regarding GATCGGAGTGCCGATC ((((((....)))))), in data set [1], the folding enthalpy is -30.2 kcal/mol. Moreover, the Tm in data set [2] came out at 57 °C.

For GGCAGGGAAACCTGCC ((((((....)))))), the folding enthalpy in data set [1] was -30.2 kcal/mol. Besides, in data set [2], the Tm came to 69.3 °C.

GATCACTCCCGTGATC ((((((....)))))): the folding enthalpy in data set [1] is -47.2 kcal/mol. In addition, in data set [2], the Tm worked out at 55.8 °C.

Consider GCCCGGCGAAAGCCTCGC ((..(((....)))..)), for which the folding enthalpy in data set [1] was -6.9 kcal/mol. For the same sequence, in data set [2], the Tm turned out to be 27.3 °C.

Turning to GCGATTACTCGC ((((....)))), the folding enthalpy in data set [1] is -23.7 kcal/mol. Besides, the Tm in data set [2] stood at 49.3 °C.

In the case of GAATCCGAAAGGACCTTC ((((((....)))..))), the folding enthalpy in data set [1] was -12.7 kcal/mol. The Tm in data set [2] turned out to be 30.3 °C.

Turning to GTGAGCGAAAGCTGCCAC ((((((....)))..))), the folding enthalpy in data set [1] is -8.52 kcal/mol. In data set [2], the Tm is 37.6 °C.

For GCGTACAACGC ((((...)))), the folding enthalpy in data set [1] is -22.4 kcal/mol. Moreover, in data set [2], the Tm was found to be 55.6 °C.

For the sequence GGCATTGGAAACGATGCC (((((.(....).))))), the folding enthalpy in data set [1] is -42.5 kcal/mol. Besides, in data set [2], the Tm came out at 55.6 °C.

For the sequence GCATCGGGAAACCGATAC (.(((((....))))).), the folding enthalpy in data set [1] is -13.7 kcal/mol. In data set [2], the Tm came out at 41.5 °C.

Take GGTACGGAAACGTACC ((((((....)))))): the folding enthalpy in data set [1] is -37.8 kcal/mol. In data set [2], the Tm worked out at 65.8 °C.

As for GGTGTTGGAAACAGCACC ((((.((....)).)))), the folding enthalpy in data set [1] is -37.1 kcal/mol. In data set [2], the Tm is 51.8 °C.

Regarding GCCATCCCGAAAGGGGGC (((..(((....)))))), in data set [1], the folding enthalpy is -18.1 kcal/mol. In data set [2], the Tm amounted to 51.8 °C.

As for GCCCGCGAAAGCGCAGGC ((((((....)))..))), the folding enthalpy in data set [1] is -20.1 kcal/mol. The Tm in data set [2] was found to be 56.3 °C.

With GTACTCGCGAAAGCGTAC (((..(((....)))))), the folding enthalpy in data set [1] is -11.1 kcal/mol. In addition, in data set [2], the Tm is 30.4 °C.

Turning to GCCGCCGAAAGGCTAGGC ((((((....)))..))), the folding enthalpy in data set [1] is -27.9 kcal/mol. Also, the Tm in data set [2] was 60.5 °C.

As for GTTATGCGAAAGCAGAAC (((.(((....))).))), the folding enthalpy in data set [1] was -31.5 kcal/mol. Besides, the Tm in data set [2] came to 55.9 °C.

For the sequence GCAATGCGAAAGCTTGGC ((.(.((....)).).)), in data set [1], the folding enthalpy is -19.1 kcal/mol. The Tm in data set [2] came to 40.6 °C.

As for GATCTATTAGTAGATC ((((((....)))))), the folding enthalpy in data set [1] is -33.8 kcal/mol. For the same sequence, the Tm in data set [2] is 44.4 °C.

As for GACCATCCGAAAGGAGTC (((..(((....)))))), in data set [1], the folding enthalpy is -14.4 kcal/mol. Besides, the Tm in data set [2] stood at 26.4 °C.

On to GATCAGAAGTCTGATC ((((((....)))))), for which, in data set [1], the folding enthalpy is -30 kcal/mol. Moreover, the Tm in data set [2] was found to be 49 °C.

GATCTGTCTTCAGATC ((((((....)))))): the folding enthalpy in data set [1] is -38.7 kcal/mol. Moreover, the Tm in data set [2] was 51.4 °C.
